T cruzi inh: blocks replication of Trypanosoma cruzi | T. cruzi beta-gal in NIH3T3, luminescence, 90 h | inhibition, % (test concentration not listed) | 300,000 compounds, 1.4% hits | AID 1885;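 active means mean inhibition across valid replicates above about 55%, limit read from the data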;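 further: signal also drops with host cell toxicity which is not excluded here; 0% = plate median of DMSO wells and 100% = zero luminescence signal; higher percent means less beta-gal luminescence so fewer parasites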
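assay system = mouse NIH/3T3 fibroblasts infected with β-gal-expressing T. cruzi Tulahuen C4 | input = 5,000 NIH/3T3 host cells per well | buffer or medium = DMEM plus 2% FBS | timing = 3 h host attachment, then at least 90 h co-culture | measured by = GalScreen luminescence, 60 min | evaluation = luminescence reflecting intracellular parasite burden, expressed as percent inhibition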
CSC inhib: cancer stem cell inhibition; inhibition, % at 7.5 µM; 300,000 compounds, 1.1% hits; cancer stem cell-like cells viability, luminescence; AID 2717; in the data active means inhibition above about 75%; tested in HMLE shEcad cells
SKKanGAS inh: inhibitors of SKKanGAS S. pyogenes growth in kanamycin (SK-promoter or general growth effect) | 300,000 compounds, 1.3% hits | inhibition, % at 7.5 µM | AID 1662 | BacTiter-Glo, 6 h;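 active means mean replicate score, as percent of positive control median, at least 50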;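 further: strain carries kanamycin resistance gene driven by streptokinase promoter and grows in 40 µg/ml kanamycin; loss of luminescence reflects streptokinase promoter inhibition or plain growth inhibition; 0% = median of DMSO wells and 100% = positive control at its reference dose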
aSyn UTR inh: 5' untranslated region of α-synuclein, MLPCN primary screen. alpha-synuclein 5'UTR reporter, inhibitor activity. 300,000 compounds, 0.82% hits. inhibition, % (tested at 7.5 µM); in the data active means inhibition above about 60%;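 further: H4 neuroglioblastoma cells stably carrying SNCA 5'UTR luciferase fusion; 0% = DMSO wells and 100% = positive control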
Mdm2 MdmX PPI: human Mdm2/MdmX binding inhibition | SaOS-2 split-luciferase Mdm2/MdmX complementation, luminescence | inhibition, % at 8 µM | 330,000 compounds, 3% hits | O15151+Q00987;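 active means inhibition of at least 50% at 8 µM in the primary screen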
Target sequence (O15151 whole entry, looked up): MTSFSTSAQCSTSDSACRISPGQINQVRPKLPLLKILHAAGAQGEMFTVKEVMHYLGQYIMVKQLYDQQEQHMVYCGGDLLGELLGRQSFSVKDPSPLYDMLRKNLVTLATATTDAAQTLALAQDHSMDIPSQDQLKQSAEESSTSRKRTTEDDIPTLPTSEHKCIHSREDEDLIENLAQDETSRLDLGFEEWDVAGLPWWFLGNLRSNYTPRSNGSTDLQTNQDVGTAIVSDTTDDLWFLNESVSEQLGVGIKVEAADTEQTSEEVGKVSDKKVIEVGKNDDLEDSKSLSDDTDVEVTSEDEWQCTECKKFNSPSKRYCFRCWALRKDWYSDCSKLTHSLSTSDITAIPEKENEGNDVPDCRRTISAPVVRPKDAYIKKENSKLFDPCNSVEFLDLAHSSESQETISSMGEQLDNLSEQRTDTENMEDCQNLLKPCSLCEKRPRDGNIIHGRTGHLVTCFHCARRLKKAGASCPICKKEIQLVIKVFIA
Target sequence (Q00987 whole entry, looked up): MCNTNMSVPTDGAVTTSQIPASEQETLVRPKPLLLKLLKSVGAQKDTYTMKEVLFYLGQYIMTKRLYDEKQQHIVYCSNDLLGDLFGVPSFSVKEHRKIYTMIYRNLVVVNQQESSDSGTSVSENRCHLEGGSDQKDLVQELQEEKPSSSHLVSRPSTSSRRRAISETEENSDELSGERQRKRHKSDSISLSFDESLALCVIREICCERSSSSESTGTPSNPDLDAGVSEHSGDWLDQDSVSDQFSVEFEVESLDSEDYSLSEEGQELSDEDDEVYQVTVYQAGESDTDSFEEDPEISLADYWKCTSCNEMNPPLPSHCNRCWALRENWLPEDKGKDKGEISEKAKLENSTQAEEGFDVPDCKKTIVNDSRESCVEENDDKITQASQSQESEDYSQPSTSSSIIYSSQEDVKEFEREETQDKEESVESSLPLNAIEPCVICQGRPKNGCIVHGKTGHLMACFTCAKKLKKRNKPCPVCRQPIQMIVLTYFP
Mdm2 MdmX conf: confirmation of human Mdm2/MdmX interaction inhibitors | shares compounds with Mdm2 MdmX PPI | Mdm2-MdmX binding, luminescent assay | inhibition, % at 8 µM | 10,000 compounds, 55% hits; in the data active means inhibition above about 40%
FLuc counter: counter-screen for Mdm2/MdmX inhibitors: full-length luciferase; inhibition, % at 8 µM; SaOS-2 full-length luciferase counterscreen, luminescence; shares compounds with Mdm2 MdmX PPI; AID 504607; 6,200 compounds, 77% hits;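 active means mean inhibition at 8 µM reaching about 37%, which flags the compound as non-specific, limit read from the data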;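 further: p53-null SaOS-2 cells with luciferase driven by a doxycycline-inducible promoter; compound on cells about two nights before reading with doxycycline added after day one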
Numbers without * were called inactive; · = not tested or not shown. Shown are actives, neighbours in structure and some others; about 5.4% of the full set was active somewhere.

SMILES	T cruzi inh	CSC inhib	SKKanGAS inh	aSyn UTR inh	Mdm2 MdmX PPI	Mdm2 MdmX conf	FLuc counter
O=C1[C@@H]2Cc3c([nH]c4ccccc34)C(c3cccc([N+](=O)[O-])c3)N2C(=O)CN1CCCO (stereo partly specified)	17	-9	4	30	8	·	·
COc1cc2c3nnc(-c4ccc(F)cc4)c-3cn(Cc3ccccc3)c2cc1OC	6	38	7	2	100*	94*	57*
C=C(C)[C@@H]1CC[C@]2(C(=O)O)CC[C@]3(C)[C@H](CC[C@@H]4[C@@]5(C)CC[C@H](O)C(C)(C)[C@@H]5CC[C@]43C)[C@@H]12	-17	84*	9	1	55*	25	·
Cc1ccc(S(=O)(=O)N/N=C\c2ccc([N+](=O)[O-])o2)cc1C	7	6	4	7	18	·	·
Cc1cccc(CC(Cc2nc3ccccc3[nH]2)c2nc3ccccc3[nH]2)c1 (stereo unspecified)	25	-13	61*	-13	75*	4	·
OCCNCc1c(OCc2ccc(Cl)cc2)ccc2ccccc12	25	20	-8	24	53*	41*	70*
Cc1cccc(N2CCN(C(=O)C3CCN(c4ncnc5c4nc4n5CCCCC4)CC3)CC2C)c1 (stereo unspecified)	13	24	6	32	60*	50*	61*
COc1cc(SC)ccc1C(=O)Nc1ccc(Br)cn1	21	-4	-20	101*	60*	48*	126*
Cc1ccc(CN2C(=O)C3CCCN3c3ccc(S(=O)(=O)N4CCOCC4)cc32)cc1 (stereo unspecified)	8	-10	20	4	17	·	·
COc1cc(COCC(O)CN2CCN(CCN3C(=O)c4cccc5cccc(c45)C3=O)CC2)cc(OC)c1OC (stereo unspecified)	-52	-21	-6	-15	-15	·	·
COc1ccc(S(=O)(=O)N2CCOCC2)cc1NC(=O)COC(=O)c1oc2ccccc2c1C	·	0	·	·	11	·	·
COc1cccc(-c2ccc3ncnc(NCc4cccnc4)c3c2)c1	·	·	·	·	69*	48*	23
COC(=O)N/N=C/c1cc(Br)ccc1O	-8	1	-5	-19	10	·	·
C=CCN(Cc1cccc(OC)c1OC)C(=O)Oc1ccccc1	·	-17	·	·	-19	·	·
CC1=CC(C)(C)N(C(=O)CN2C(=O)CCC2=O)c2ccc(C)cc21	-6	1	2	0	12	·	·
O=C(CN1c2ccccc2Sc2ccccc21)NNC(=O)Nc1ccc(Cl)cc1	9	·	37	11	54*	36	54*
Cc1ccc(NC(=O)c2cc(C(=O)c3cc(Cl)ccc3O)cn(-c3ccc(C)cc3)c2=O)cc1	20	-6	34	37	88*	86*	44*
CCSc1nnc(NC(=O)c2cnccn2)s1	-5	-19	4	-43	15	·	·
CCCN1C(=O)c2ccccc2NC1c1ccc(OC)cc1OC (stereo unspecified)	1	-7	12	-2	-25	·	·
CNC(=O)NC(=O)C(OC(=O)Cc1cccc(C(F)(F)F)c1)c1ccccc1 (stereo unspecified)	3	-3	-2	-2	16	·	·
O=C(COc1ccc(S(=O)(=O)N2CCOCC2)cc1)Nc1ccc(Cl)c(C(F)(F)F)c1	-4	61	-7	27	61*	43*	65*
Cc1nnc(NC(=O)c2nc(S(=O)(=O)Cc3ccccc3)ncc2Cl)s1	-15	·	6	-23	85*	16	·
FC(F)Sc1ccc(NC(=S)NCC2CCCCC2)cc1	23	48	25	-67	65*	-4	·
CCOc1ccc(/C=N/NC(=O)c2c(C)n(C)c3ccc(OC)cc23)cc1	7	6	0	10	31	·	·
Cc1ccc(NC(=O)CCN2CCN(C/C=C/c3ccccc3)CC2)cc1C	43	·	7	0	14	·	·
SMILES	T cruzi inh	CSC inhib	SKKanGAS inh	aSyn UTR inh	Mdm2 MdmX PPI	Mdm2 MdmX conf	FLuc counter
COc1ccccc1CNC(=O)CCS(=O)(=O)c1ccc(Cl)cc1	9	22	-11	2	-1	·	·
Oc1ccc(Cl)cc1/C=C/c1ccc2cccc(O)c2n1	21	·	-39	15	60*	39	63*
CCOc1ccc2c(c1)C(C)=CC(C)(C)N2S(=O)(=O)c1ccc(NC(C)=O)cc1	55*	53	-8	70*	62*	58*	113*
O=C(/C=C/c1cccnc1)c1ccc([N+](=O)[O-])cc1	11	7	-3	-15	36	·	·
CCc1ccc(OCCCC(=O)Nc2ccc(S(N)(=O)=O)cc2)cc1	-7	-7	-3	5	-5	·	·
CCc1cc(C(=O)OC)c(NC(=O)CSc2nccn2C)s1	5	-15	-1	0	12	·	·
CC1CCCN(C(=O)N2c3ccccc3Sc3ccccc32)C1 (stereo unspecified)	31	-3	-4	4	4	·	·
Cc1ccc2nc(N(CCCN(C)C)C(=O)c3ccc(S(=O)(=O)N4CCc5ccccc5C4)cc3)sc2c1	28	6	14	88*	100*	52*	14
O=C(Nc1cccc(Cl)c1)Nc1cc(S(=O)(=O)N2CCCCC2)ccc1Cl	55*	87*	54*	10	89*	91*	51*
CN(C)CCn1c(=O)n(C2CCCCC2)c(=O)c2c3c(sc21)CCCCC3	37	34	-5	-8	59*	45*	65*
COc1ccc(NC2=C(C)C(=O)CC2)cc1	-15	6	-8	-29	59*	39	90*
Cc1ccc(OCC(=O)Nc2ccc([N+](=O)[O-])cc2)cc1	-4	-2	-1	-10	-19	·	·
CCSc1nc(-c2ccccc2)nc(C(Cl)Cl)n1	0	100*	-7	123*	98*	100*	4
O=C(NC1CCCN(CCc2ccccc2)C1)c1c[nH]c2ccccc12 (stereo unspecified)	18	6	-7	3	15	·	·
CCN1CCN(Cc2ccc(NC(=O)c3cc(NC(=O)c4cnn(-c5ccccc5)c4N)cc(OC)c3)cc2C(F)(F)F)CC1	31	131*	8	42	53*	22	·
O=C(CNC(=O)N1CC(=O)Nc2ccccc21)NCCc1c[nH]c2ccccc12	-3	-5	-2	-46	12	·	·
COC(=O)[C@@]1(C)[C@H]2C(=O)N(Cc3ccccc3)C(=O)[C@H]2[C@H]2CN=C(SCc3ccc(Cl)cc3)N21	·	·	·	·	97*	100*	56*
Cc1cc(N/N=C/c2c(O)ccc3ccccc23)nc(-c2ccccc2O)n1	-11	42	85*	72*	61*	53*	39*
CC(C)(C)C1CCC2(CC1)C(C#N)=C(SCC(=O)Nc1ccccc1)NC(=O)C2C#N (stereo unspecified)	-56	66	68*	8	92*	75*	59*
CCOc1ccccc1CNC(=O)C1CCCN(c2nnc(C)c3c(C)n(-c4ccccc4)nc23)C1 (stereo unspecified)	30	-27	3	9	90*	41*	34
O=C(Nc1ccccc1Br)C1CC(=O)N(c2ccc3c4c(cccc24)CC3)C1 (stereo unspecified)	-32	41	-7	-12	50*	57*	65*
COc1cccc(NC(=O)c2cc(-c3cccnc3)nc3c(Cl)cccc23)c1	14	·	4	8	25	·	·

From PubChem BioAssay
